Screens: PubChem BioAssay, several laboratories
TCR CD3 inh: inhibitors of human TCR-CD3 interaction | AID 651800 | TAMRA-labeled TCR probe fluorescence, biochemical | inhibition, % at 9.4 µM | 360,000 compounds, 0.37% hits; in the data active = inhibition above about 19%;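 note: recombinant mutant TCR 2C K166C tagged with TAMRA read by polarization; 0% = receptor in buffer alone and 100% = receptor with positive control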
eIF4H FP inh: inhibitors of RNA binding by human eIF4H; eIF4H fluorescence polarization binding assay; 290,000 compounds, 0.94% hits; inhibition, % at 35 µM; Q15056; AID 2012;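 note: calls also rest on retests at 20 µM and on dose response follow-up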
PABP1 MLLE inh: inhibitors of microRNA-mediated deadenylation, human PABP1 MLLE binding. GST-MLLE / FITC-PAM2 fluorescence polarization. 360,000 compounds, 0.36% hits. P11940. inhibition, % at 20 µM; in the data active = inhibition above about 35%, passing the limit was not always enough;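 note: plate controls were DMSO wells with GST-MLLE for no effect and wells lacking GST-MLLE protein for full effect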
Target sequence (P11940 whole entry, looked up): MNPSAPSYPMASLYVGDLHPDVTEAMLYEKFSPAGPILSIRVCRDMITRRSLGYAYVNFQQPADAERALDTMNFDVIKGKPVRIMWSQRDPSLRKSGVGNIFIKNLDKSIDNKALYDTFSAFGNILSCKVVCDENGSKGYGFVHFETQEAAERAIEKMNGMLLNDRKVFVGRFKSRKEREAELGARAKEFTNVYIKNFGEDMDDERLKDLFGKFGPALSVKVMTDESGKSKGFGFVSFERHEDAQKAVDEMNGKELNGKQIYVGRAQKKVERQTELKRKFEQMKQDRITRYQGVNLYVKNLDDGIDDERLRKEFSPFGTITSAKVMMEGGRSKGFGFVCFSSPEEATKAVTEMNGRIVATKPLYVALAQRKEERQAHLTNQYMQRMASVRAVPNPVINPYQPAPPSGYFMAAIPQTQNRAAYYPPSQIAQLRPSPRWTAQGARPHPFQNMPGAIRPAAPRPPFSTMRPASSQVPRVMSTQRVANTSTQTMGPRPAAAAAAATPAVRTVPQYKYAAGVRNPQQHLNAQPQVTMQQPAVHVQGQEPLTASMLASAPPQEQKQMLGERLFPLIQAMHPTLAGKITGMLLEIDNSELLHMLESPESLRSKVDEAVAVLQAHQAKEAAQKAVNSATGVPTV
PABP polyA inh: blocks human PABP binding to poly(A) RNA. calls only at 35 µM. 290,000 compounds, 1% hits. AID 2014. P11940. fluorescence polarization;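 note: calls also rest on retests at 20 µM and on dose response follow-up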
RBBP9 inh: human RBBP9 hydrolase inhibition | O75884 | inhibition, % at 7.94 µM | 220,000 compounds, 0.2% hits | recombinant RBBP9, FP-Rh probe fluorescence polarization;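 active = inhibition above the campaign mean of all tested compounds plus 3 SD, cut at about 14% in these data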;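 note: plate controls were DMSO wells with RBBP9 for no effect and wells lacking RBBP9 protein for full effect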
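System: RBBP9 protein / Quantity: 2.5 µM RBBP9 dispensing solution, before mixing / Also added: Serine-hydrolase probe FP-Rh, 375 nM pre-mixing / Dosing: 7.94 µM single dose, 0.794% DMSO / Timing: enzyme-compound preincubation 30 min, then probe labeling 45 min, 25 °C / Signal: FP readout at 525/598 nm / Controls: DMSO-treated enzyme wells and wells lacking RBBP9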
An asterisk follows results filed as active; i = inactive; ? = inconclusive; . = not tested or not shown; + = active, no number. A selection: hits, their analogues and other compounds. The true share with any hit is near 1.6%. Unless noted, the rule behind the calls is not given here.

SMILES	TCR CD3 inh	eIF4H FP inh	PABP1 MLLE inh	PABP polyA inh	RBBP9 inh
O=C(COC(=O)c1cccc([N+](=O)[O-])c1)NCC1CCCO1 (stereo not given)	-2	+	-8	+	-3
Cc1ccc(NC(=O)COc2ccc(/C=N/NC(=O)CSCc3ccccc3)cc2)cc1	1	-4	5	i	-7
COC(=O)C1=C(C)N(Cc2ccccc2C(F)(F)F)C(=NCc2ccc(C(F)(F)F)cc2)NC1c1cccc(Cl)c1 (stereo not given)	-5	.	.	.	.
O=C(N/N=C/C=C/c1ccco1)/C(=C/c1ccccc1)NC(=O)c1ccccc1	0	51*	4	+	0
CC12CCCCN1CCCc1c2[nH]c2ccccc12 (stereo not given)	-2	?	40*	?	-9
CN1C(=O)C2(c3ccccc31)C1CCCC=C1C(C#N)=C(N)C2(C#N)C#N (stereo not given)	-9	44*	-8	+	3
CCC(C(=O)OCC(=O)Nc1cc(OC)ccc1OC)c1ccccc1 (stereo not given)	2	-6	-13	+	-2
Cc1cc(-c2n[nH]c(=S)n2/N=C/C=C/c2ccco2)n[nH]1	4	93*	-22	+	-6
CN1C2C=C3C(C#N)=C(N)C(C#N)(C#N)[C@H](c4c(F)cccc4F)[C@H]3C1CC2 (stereo not given in full)	10	53	22	i	-7
O=[N+]([O-])c1ccc(/C([O-])=C(/C(=S)NCc2ccco2)[n+]2ccccc2)cc1	8	84	-46	i	4
CCc1ccc(N=C2NC(=O)/C(=C/c3cc(Br)c(OCC(=O)O)c(OC)c3)S2)cc1	4	81*	-16	i	.
O=C1NC(=S)CN1c1ccccc1	5	13	57*	i	0
CCOc1cc(/C=C2/C(=O)ON=C2C)ccc1OCc1ccccc1	-3	?	.	+	-9
O=C(N[C@H](Cc1ccccc1)C(=O)NCc1ccc(OC(F)(F)F)cc1)[C@H]1O[C@@H](n2ccc(=O)[nH]c2=O)[C@H](O)[C@@H]1O	-3	.	.	.	.
Cc1[nH]nc2c1C(c1ccc(Br)cc1)N(c1ccccc1)C2=O (stereo not given)	0	.	.	.	.
CCn1c(NC(=O)Nc2cccc(C)c2C)cc2sccc21	3	87*	-10	+	1
CCCC(=O)NC1=C(Cl)C(=O)c2ccccc2C1=O	-4	.	42*	.	.
COc1ccc(N=C2Sc3ccccc3[C@@H]3C[C@H]4[C@H](CON4C)CN23)c(OC)c1	-1	.	.	.	.
CN1CCCCC(NC(=O)c2ccccc2)C1=O (stereo not given)	-2	.	.	.	.
COc1ccc(C(=O)NC(=S)Nc2ccc(NC(=O)c3ccco3)cc2)cc1[N+](=O)[O-]	-9	2	35	i	-3
O=C(NCCc1ccccc1)C1CCCN1C(=O)NCc1ccccc1 (stereo not given)	5	-9	-2	i	-2
COC(=O)[C@]12C[C@H](CC(=O)NCc3cccs3)C(=O)N(Cc3ccccc3)C1=C[C@H](C1CCCC1)O[C@@H]2C	-6	.	.	.	.
CCc1c(-c2ccccc2)ncn1CCc1ccccc1OC	2	.	.	.	.
O=C1NC(c2ccccc2)c2c(-c3ccccc3)n[nH]c21 (stereo not given)	-4	.	.	.	.
Cc1ccc(SC(=O)c2c(C)noc2-c2cc(C)on2)cc1	6	-6	41*	i	-8
SMILES	TCR CD3 inh	eIF4H FP inh	PABP1 MLLE inh	PABP polyA inh	RBBP9 inh
CCOC(=O)Cc1csc(NC(=S)NC(=O)c2ccccc2)n1	0	7	28	i	3
Cc1ccc2nc(/C(C#N)=C\c3ccc(Oc4ccc(C(F)(F)F)cc4[N+](=O)[O-])cc3)[nH]c2c1	3	76*	-9	+	-5
NC(=O)CSc1nc(C23CC4CC(CC(C4)C2)C3)nc2ccccc12	2	-1	2	+	3
CC(C)NS(=O)(=O)c1ccc(NC(=S)NC(=O)c2cccc([N+](=O)[O-])c2)cc1	-2	-1	48*	i	-4
CCCOc1ccc(/C=C2\SC(=S)N(CC3CCCO3)C2=O)cc1 (stereo not given)	1	1	8	i	-10
CCNC(=O)c1sc(=S)n(-c2ccc(C)cc2)c1N	4	-4	44*	i	0
CN(C)Cc1c(C(C)(C)O)[nH]c2cc(F)ccc12	10	.	.	.	.
COc1ccc(O)c(N)c1	.	96*	.	+	7
C#CCOCCOCCOCCNc1nc(OC)nc(N2CCN(C(=O)[C@H](CCCCN)n3cc(C(N)CO)nn3)CC2)n1 (stereo not given in full)	.	60*	.	+	.
O=C(/C=C/c1ccco1)NC(=S)Nc1ccc(Cl)cn1	1	71	-30	+	3
CSc1nnc(-c2ccco2)c(-c2ccco2)n1	14	97*	26	+	2
Cn1cc(/C=C2/SC(=O)N(CC(=O)Nc3ccc4c(c3)OCO4)C2=O)c2ccccc21	1	-2	0	i	-4
Cc1ccc(NC(=O)NCc2ccco2)cc1[N+](=O)[O-]	-1	.	.	.	.
Cc1cc(-c2sccc2C)nc(-n2cccc2)n1	-3	?	3	+	-7
CC(C)C(C(=O)O)N1C(=O)/C(=C/C=C/c2ccco2)SC1=S (stereo not given)	.	91*	-4	+	0
CC(C)(C)c1ccc(S(=O)(=O)N2CCN(C3CCCC3)CC2)cc1	7	-5	4	i	.
COc1ccc(C(=O)CN2CCN(S(=O)(=O)c3cccc([N+](=O)[O-])c3)CC2)cc1OC	1	-9	39*	i	-11
O=C(N/C(=C/c1ccco1)C(=O)N1CCCCCC1)c1cccs1	5	62	-7	+	8
O=C(NCc1cccnc1)c1cccc(S(=O)(=O)NCc2ccccc2)c1	1	.	13	.	.
O=[N+]([O-])c1ccc(CSc2ccc(S(=O)(=O)N3CCOCC3)cn2)cc1	4	.	37*	.	.
O=C(O)C/C(=C\c1cc(Cl)c2c(c1)OCO2)c1nc2ccccc2s1	7	94*	-22	i	.
Cc1oc(-c2ccc(F)cc2)cc1-c1nn2c(-c3ccco3)nnc2s1	-2	.	.	.	3
COc1cc(/C=N/NC(=O)c2cccc(N3CCCC3=O)c2)ccc1O	1	-3	-2	i	.
O=C(/C=C/c1ccc(O)c(O)c1)O[C@H](Cc1ccc(O)c(O)c1)C(=O)O	.	98*	.	+	.
Cc1ccccc1-c1nc2ccccc2c(=O)n1/N=C/c1ccccc1[N+](=O)[O-]	-1	-7	-33	i	-3
O=C(NCC1CCN(C(=O)C(=O)c2cccs2)CC1)c1ccc2c(c1)OCO2	3	.	.	.	.
COc1ccc(/C=C(/CC(=O)NCc2ccc(Cl)cc2)c2nc3ccccc3s2)cc1	4	+	-9	i	-4
